Screens from PubChem.
KCNK3 block: human KCNK3 channel inhibition, primary screen; CHO-KCNK3 thallium flux, FluxOR fluorescence; hits give low values; B-score at 10 µM; hit rate 0.84% among 340,000; AID 602410;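 active = B-score under library mean minus 4 SD, starting fluorescence ratio at most library mean plus 5 SD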;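 also: more negative B-score means stronger inhibition of thallium flux through KCNK3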
Cl transport mod: modulates chloride dependent transport by human KCC2 | Q9H2X9 | B-score of Tl+ flux slope (higher = more flux/activation; lower = inhibition) at 10 µM | hit rate 2.2% among 190,000 | AID 1456 | KCC2 cells, thallium flux FluoZin-2 fluorescence;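 active = thallium flux slope and its plate-corrected score both differing from the plate sample mean at a set confidence after two filtering rounds, in either direction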;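 also: slope of fluorescence scaled to starting intensity during 10 to 20 s after thallium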
KCNQ1 act: human KCNQ1 channel potentiation or activation. P51787. CHO-K1 KCNQ1, thallium flux FluxOR fluorescence; hits give high values. hit rate 0.35% among 310,000. B-score at 10 µM;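 active = fluorescence ratio B-score, a plate-corrected score, at least three library SD, with initial intensity B-score within 5 SD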
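assay system = KCNQ1-transfected CHO-K1 cells | medium = assay buffer with matched DMSO | probe or stimulus = depolarizing K+/Tl+ stimulus, K2SO4 and Tl2SO4 each 12.5 mM in 5x stock | dosing = single dose | incubation = dye 90 min, compound 20 min, room temperature | detection = kinetic FluxOR fluorescence, 10 s baseline plus 110 s post-stimulus | evaluation = ratio B score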
KCNK9 block: blocks the human KCNK9 two-pore domain potassium channel; hit rate 1.2% among 310,000; AID 488922; HEK293 KCNK9, FluxOR thallium flux fluorescence; hits give low values; Q9NPC2; B-score at 10 µM;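 active = ratio B-score over 3 SD below the library mean, with starting fluorescence within 5 SD of its mean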;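 also: negative B-score means less thallium flux so channel inhibition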
hERG protect: hERG (human) protection from proarrhythmic block. Q12809. CHO-hERG, FluxOR thallium flux, dofetilide IC70 present. activation (rescue from dofetilide block), less the hit threshold, % at 10 µM. hit rate 0.51% among 310,000. AID 1511;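 active = activation above the mean of controls blocked by dofetilide plus 5 SD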;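 also: thallium influx through hERG after potassium depolarization seen as dye fluorescence rise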
KCNQ1 inh: human KCNQ1 channel inhibition. CHO-K1 KCNQ1, FluxOR thallium flux fluorescence; hits give high values. B-score at 10 µM. hit rate 1.3% among 310,000. AID 2642;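 active = compounds whose thallium flux B-score, printed positive for inhibition, exceeds three library SD while starting fluorescence stays within three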;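 also: channel opened by potassium depolarization with thallium stimulus after 20 min compound exposure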
A number is an active result; 0 = inactive; - = no result shown. Only some compounds are listed: those with a hit (about 4.1% of all), similar ones and a draw of the others.

SMILES	KCNK3 block	Cl transport mod	KCNQ1 act	KCNK9 block	hERG protect	KCNQ1 inh
COC(=O)c1ccc(NC(=S)NC(=O)c2c(Cl)cnn2C)cc1	0	36.3	0	0	0	0
S=C(Nc1ccc(Cl)cc1Cl)Nc1ccccc1Oc1ccccc1	0	25	0	0	0	0
Cc1cc(-c2ccccc2)nc(N/N=C/c2cccnc2)n1	0	0	0	0	0	0
Cc1c(C)c2ccc(OCC(=O)NCCCN3CCCC3=O)cc2oc1=O	0	-	0	0	0	0
Cc1[nH]c2ccccc2c1SCC(=O)N1CCCCC1	0	0	0	0	0	0
COc1ccc(-c2csc3ncnc(N4CCN(S(=O)(=O)c5ccc(Cl)s5)CC4)c23)cc1	0	-	0	0	0	0
C/C(CC(=O)Nc1ccccc1-c1ccccc1)=N\NC(=O)COc1ccc(C)cc1Br	0	0	0	0	0	6
OC[C@@H](O)C1OC2NC(=S)OC2C1O (stereo not given in full)	0	-	0	0	7.7	0
Cc1ccc(C(C)C)c(OCC(O)CN2CCc3ccccc3C2)c1 (stereo not given)	0	-	0	0	0	6
O=C(NCC1COc2ccccc2O1)c1cccc(S(=O)(=O)N2CCOCC2)c1 (stereo not given)	0	-	-	-	-	-
COc1ccc(C(=O)NC(=S)N2CCOCC2)cc1Br	0	-	0	0	0	0
O=C(c1sc2ccccc2c1Cl)N(Cc1ccccc1Cl)C1CCS(=O)(=O)C1 (stereo not given)	0	0	0	-6.79	0	0
Cn1c(-c2sc3ccccc3c2Cl)n[nH]c1=S	0	13	0	0	0	0
Cc1ccc(S(=O)(=O)N2CCCCC2)cc1NC(=O)Nc1ccc(Cl)cc1Cl	0	0	0	0	0	0
Oc1c(Br)cc(Br)cc1C=NCc1ccc(F)cc1	0	0	12	0	0	0
Cc1nc2ccccc2n1-c1ccccc1	0	-	0	0	0	0
O=C(NC(=S)N1CCCCCC1)c1ccccc1	0	-	0	0	5.8	0
O=C(c1cc(S(=O)(=O)N2CCOCC2)ccc1F)N1CCc2ccccc21	0	-	-	-	-	-
CC(C)OC(=O)c1c(N)n(CCCN2CCOCC2)c2nc3ccccc3nc12	0	0	0	0	0	0
Cc1cc(C)cc(C(=O)N(Cc2ccco2)c2c(N)n(Cc3ccccc3)c(=O)[nH]c2=O)c1	0	-	-	-	-	-
CC(=O)Oc1ccc(C(=O)Nc2cccc(C(=O)c3ccc(C)c(C)c3)c2)cc1	0	-	0	0	0	6
CCc1ccc(C2=CC(c3cc(Br)ccc3F)n3ncnc3N2)cc1 (stereo not given)	-8.89	0	-	-	-	-
Fc1ccc(Br)cc1C1C=C(c2ccc(Br)cc2)Nc2ncnn21 (stereo not given)	-12.4	0	0	0	0	0
COC(=O)c1nn(-c2ccc(OC)cc2)ccc1=O	0	-	0	0	0	0
CC1CC(C)CN(C(=O)C(C)N2CCN(S(=O)(=O)c3ccc(Br)s3)CC2)C1 (stereo not given)	0	-	-	-	-	-
SMILES	KCNK3 block	Cl transport mod	KCNQ1 act	KCNK9 block	hERG protect	KCNQ1 inh
O=C(Nc1cccc(-c2nc3ccccc3s2)c1)c1cc(-n2cnnc2)ccc1Cl	0	0	0	0	0	6
CNc1oc(-c2cccc3ccccc23)nc1C#N	0	0	0	0	0	0
Cn1cccc1C1CCCN1CC(=O)Nc1ccc(F)c(F)c1F (stereo not given)	0	-	-	-	-	-
COc1cccc(-c2nn3c(-c4cc(C)[nH]n4)nnc3s2)c1	0	0	0	0	5.9	0
O=C(Nc1cccc(NC(=O)c2cccs2)c1)c1ccc(Br)cc1	0	-	0	0	0	0
CC1=C(CC(=O)c2ccc(Cl)cc2)C(=O)c2ccccc2C1=O	0	0	0	-6.74	0	0
CCOC(=O)C1=C(c2ccccc2)OC(N)=C(C#N)C1c1ccc(Cl)s1 (stereo not given)	0	-	0	-6.62	0	0
O=c1[nH]cc(-c2ccccc2)c(=O)[nH]1	0	0	12	0	0	0
O=C(Oc1cccc(NC(=O)c2ccco2)c1)c1ccc(Br)c(S(=O)(=O)N2CCCCC2)c1	0	-	0	-7.79	0	0
CSCCC(=O)N1CCC(n2nccc2NC(=O)CCCc2ccccc2)CC1	0	-	0	0	0	0
Cc1cc(C)c2sc(NNC(=O)c3ccc(S(=O)(=O)N4CCc5ccccc5C4)cc3)nc2c1	0	0	0	0	0	7
COc1ccc(OC)c2sc(NC(=O)c3ccc(Br)s3)nc12	0	6.15	0	0	0	0
CCOC(=O)C(=O)Nc1ccc(S(=O)(=O)N2CCOCC2)cc1OC	0	0	0	0	0	0
Cc1nc(-c2ccccc2)cc(-c2ccccc2)n1	0	-	0	0	0	0
COc1cc(/C=C2/OC(=O)c3cc([N+](=O)[O-])ccc32)cc(OC)c1OC	0	0	0	0	11	0
Cc1ccc(O)c(C(=O)CC(=O)c2ccc(Cl)cc2)c1	0	-	0	0	5.7	0
CCOC(=O)c1c(C(C)(C)C)oc2ccc(OCC#N)cc12	0	0	0	0	0	6
O=C(NC(=S)N1CCN(c2ccc([N+](=O)[O-])cc2)CC1)c1ccc(F)cc1	0	24.8	0	0	0	0
CCOc1ccc(S(=O)(=O)Nc2ccc(C(=O)N3CCCC3)cc2)cc1	0	-	0	0	0	0
O=C(c1ccc2c(c1)OCO2)C1CCCN(Cc2ccc3nsnc3c2)C1 (stereo not given)	0	0	0	0	0	0
COc1ccc(S(=O)(=O)N2CCN(C(=O)Cc3ccsc3)CC2)cc1	0	-	-	-	-	-
CNC(=S)NNC(=O)Cc1ccccc1	0	-	0	0	0	0
CC1Cc2ccccc2N1C(=O)c1ccc2snnc2c1 (stereo not given)	0	-	-	-	-	-
O=c1oc(-c2ccccc2)cc(Cl)c1Cl	0	-	0	0	0	6
O=C(NC(=S)N1CCN(Cc2ccc3c(c2)OCO3)CC1)c1cccc(Br)c1	0	79	29	0	25	0
CCOC(=O)c1c(C)[nH]c(C(=O)N/N=C/c2cc([N+](=O)[O-])ccc2O)c1C	0	-	0	0	0	9
Cc1ccc(C(=O)Nc2sc3c(c2C(=O)NCc2ccco2)CCCC3)cc1	0	0	0	0	0	0
CCc1nc(SCC(=O)NC2CCCC2)c2c(=O)n(C)c(=O)n(C)c2n1	0	-	0	0	0	0
